Test results published in paper PMC3143825 (Bioorganic & medicinal chemistry, 2011).
pIC50: −log10 of the molar value.

How the values were obtained:
[1] = system: Hsp90 from SKBr3 cellular extracts; assay: Fluorescence polarization; format: binding; conditions: for pIC50: read-out: IC50, binding affinity for Hsp90, Hsp90 from SKBr3 cellular extracts, displacement of GM-cy3B (6 nM), 4°C, 24 h
[2] = molecular target: Cell surface Hsp90 in MV4-11 leukemia cells (Homo sapiens, UniProt P07900); assay: Flow cytometry detection of cell surface Hsp90; format: cell-based; conditions: MV4-11 cells, 2 h at 37°C, SA-PE staining; D-biotin as control
[3] = system: c-Kit and IGF-IR in MDA-MB-468 cells; format: cell-based; conditions: 5 μM, 24 h
Outline: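 MDA-MB-468 breast cancer cells kept in DME/F12 with 10% FBS, 1% L-glutamine and 1% penicillin/streptomycin at 37°C under 5% CO₂. Grown to 60–70% confluence, then exposed to test compound for 24 h. Lysed in 50 mM Tris pH 7.4, 150 mM NaCl, 1% NP-40. 10–50 μg protein run on SDS-PAGE and blotted to nitrocellulose. Probed with anti-IGF-IR (1:1000) and anti-c-Kit (1:200), then HRP secondary (1:3000), with ECL detection.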

| pIC50 [1] | Compound | detection of cell surface Hsp90 [2] | fold loss in potency as compared to SNX-2112 ([1]; FP assay, SKBr3 extract) [fold] | steady-state levels of c-Kit and IGF-IR [3] |
| --- | --- | --- | --- | --- |
| 7.17 | Nc1ncnc2c1nc(Sc1cc3c(cc1I)OCO3)n2CCCNCCOCCOCCOCCNC(=O)CCCC[C@@H]1SC[C@@H]2NC(=O)N[C@@H]21 [Compound 7] | can detect Hsp90 expression on the surface of leukemia cells | – | – |
| 8.15 | CCNC(=O)c1noc(-c2cc(C(C)C)c(O)cc2O)c1-c1ccc(CNCCCCCCN)cc1 [Compound 10, 4-(4-((6-Aminohexylamino)methyl)phenyl)-5-(2,4-dihydroxy-5-isopropylphenyl)-N-ethylisoxazole-3-carboxamide] | – | – | – |
| 6.68 | CC1(C)CC(=O)c2c(C(F)(F)F)nn(-c3ccc(C(N)=O)c(N[C@H]4CC[C@H](N)CC4)c3)c2C1 [Compound 18, 2-(trans-4-Aminocyclohexylamino)-4-(6,6-dimethyl-4-oxo-3-(trifluoromethyl)-4,5,6,7-tetrahydro-1H-indazol-1-yl)benzamide] | – | ~14 | – |
| 7.61 | CC1(C)CC(=O)c2c(C(F)(F)F)nn(-c3ccc(C(N)=O)c(N[C@H]4CC[C@H](NC(=O)CCCCCN)CC4)c3)c2C1 [Compound 20, 2-(trans-4-(6-Aminohexanamido)cyclohexylamino)-4-(6,6-dimethyl-4-oxo-3-(trifluoromethyl)-4,5,6,7-tetrahydro-1H-indazol-1-yl)benzamide] | – | – | – |
| 7.65 | CC(C)NCCCn1c(Sc2cc3c(cc2I)OCO3)nc2c(N)ncnc21 [PU-H71, reference compound] | – | – | reduction in the steady-state levels |

| Compound | pIC50 [1] | detection of cell surface Hsp90 [2] | fold loss in potency as compared to SNX-2112 ([1]; FP assay, SKBr3 extract) [fold] | steady-state levels of c-Kit and IGF-IR [3] |
| --- | --- | --- | --- | --- |
| CCNC(=O)c1noc(-c2cc(C(C)C)c(O)cc2O)c1-c1ccc(CN2CCOCC2)cc1 [NVP-AUY922, reference compound] | 8.39 | – | – | – |
